Test results from ChEMBL document CHEMBL1155202, “Synthesis and anticancer activity of novel 3,4-diarylthiazol-2(3H)-ones (imines)” (Bioorg Med Chem Lett, 2009).
Each block holds one molecule with its values, some of them ahead of it.

Key:
SW1990 = test: Anticancer activity against human SW1990 cells after 72 hrs; type: functional, cell-based; details: SW1990, 72 h
Method in brief: (§1)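 Solid human tumour lines (liver Bel-7402, HepG2, SMMC-7721; breast MCF-7; pancreatic SW-1990; colon HCT116) were exposed to compounds. IC50 was taken as the concentration inhibiting 50% of cell proliferation. CA-4 served as positive control.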

HepG2 [1] = test: Cell cycle arrest in human HepG2 cells assessed as increase in G2/M phase cells after 20 hrs by flow cytometry using propidium iodide staining; type: functional, cell-based; details: for EC50: HepG2, 20 h
Method in brief: (§2)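 HepG2 cells were left untreated or treated with compounds across a dose range for 20 h at 37 °C. CA-4 served as positive control. Cell-cycle phase distribution (G1, S, G2/M fractions) was then analysed by flow cytometry.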

SMMC-7721 = test: Anticancer activity against human SMMC7721 cells after 72 hrs; type: functional, cell-based; details: SMMC-7721, 72 h; method in brief: as §1
CCRF-CEM = test: Anticancer activity against human CCRF-CEM cells after 72 hrs; type: functional, cell-based
Method in brief: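 CEM human leukemia cells were exposed to compounds. IC50 was defined as the concentration required to inhibit 50% of cell proliferation.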

Bel-7402 = test: Anticancer activity against human Bel7402 cells after 72 hrs; type: functional, cell-based; details: Bel-7402, 72 h; method in brief: as §1
HepG2 [2] = test: Anticancer activity against human HepG2 cells after 72 hrs; type: functional, cell-based; details: HepG2, 72 h; method in brief: as §1
HepG2 [3] = test: Ratio of Compound EC50 to Combrestatin A4 EC50 for cell cycle arrest in human HepG2 cells assessed as increase in G2/M phase cells after 20 hrs by flow cytometry using propidium iodide staining; type: functional
HCT-116 = test: Anticancer activity against human HCT116 cells after 72 hrs; type: functional, cell-based; details: HCT-116, 72 h; method in brief: as §1
HepG2 [4] = test: Cell cycle arrest in human HepG2 cells assessed as decrease in S phase cells after 20 hrs by flow cytometry using propidium iodide staining; type: functional, cell-based; method in brief: as §2
MCF7 = test: Anticancer activity against human MCF7 cells after 72 hrs; type: functional, cell-based; details: MCF7, 72 h; method in brief: as §1
HepG2 [5] = test: Cell cycle arrest in human HepG2 cells assessed as decrease in G1 phase cells after 20 hrs by flow cytometry using propidium iodide staining; type: functional, cell-based; method in brief: as §2

IC50 (CCRF-CEM): 13.8 µM
Compound: COc1ccc(-n2c(-c3cc(OC)c(OC)c(OC)c3)c(Cl)sc2=O)cc1

IC50 (CCRF-CEM): 10.1 µM
Compound: COc1ccc(-n2c(-c3cc(OC)c(OC)c(OC)c3)csc2=O)cc1N

IC50 (CCRF-CEM): 1.5 µM
Compound: COc1ccc(-c2csc(=N)n2-c2cc(OC)c(OC)c(OC)c2)cc1

IC50 (CCRF-CEM): 13.2 µM
Compound: COc1ccc(-n2c(-c3cc(OC)c(OC)c(OC)c3)csc2=N)cc1

IC50 (CCRF-CEM): 2.7 µM
Compound: COc1ccc(-n2c(-c3cc(OC)c(OC)c(OC)c3)csc2=O)cc1[N+](=O)[O-]

IC50 (SW1990): 56.7 µM | EC50 (HepG2 [1]): > 250 µM | IC50 (SMMC-7721): 118 µM | IC50 (CCRF-CEM): 0.12 µM | IC50 (Bel-7402): 23.4 µM | IC50 (HepG2 [2]): 96 µM | IC50 (HCT-116): 85.1 µM | IC50 (MCF7): 52.5 µM
Compound: COc1ccc(-c2c(Cl)sc(=O)n2-c2cc(OC)c(OC)c(OC)c2)cc1N

IC50 (CCRF-CEM): 8.2 µM
Compound: COc1ccc(-c2csc(=O)n2-c2cc(OC)c(OC)c(OC)c2)cc1[N+](=O)[O-]

IC50 (CCRF-CEM): 7.5 µM
Compound: COc1ccc(-c2c(Cl)sc(=O)n2-c2cc(OC)c(OC)c(OC)c2)cc1[N+](=O)[O-]

IC50 (CCRF-CEM): 16.2 µM
Compound: COc1ccc(-n2c(-c3cc(OC)c(OC)c(OC)c3)c(Cl)sc2=O)cc1N

Further lines, the molecule ahead of its results:

Compound: COc1ccc(-c2csc(=O)n2-c2cc(OC)c(OC)c(OC)c2)cc1N
IC50 (SW1990): 20.3 µM | Activity (HepG2 [1]): Dose-dependent effect | EC50 (HepG2 [1]): 3.89 µM | IC50 (SMMC-7721): 7.4 µM | IC50 (CCRF-CEM): 0.24 µM | IC50 (Bel-7402): 3.3 µM | IC50 (HepG2 [2]): 4.5 µM | Ratio EC50 (HepG2 [3]): 130 | IC50 (HCT-116): 3.4 µM | Activity (HepG2 [4]): Dose-dependent effect | IC50 (MCF7): 4.4 µM | Activity (HepG2 [5]): Dose-dependent effect

Compound: COc1ccc(-n2c(-c3cc(OC)c(OC)c(OC)c3)c(Cl)sc2=O)cc1[N+](=O)[O-]
IC50 (CCRF-CEM): > 20 µM

Compound: COc1ccc(-c2csc(=O)n2-c2cc(OC)c(OC)c(OC)c2)cc1
IC50 (CCRF-CEM): 1.8 µM

Compound: COc1ccc(/C=C\c2cc(OC)c(OC)c(OC)c2)cc1O [COMBRETASTATIN A4]
IC50 (SW1990): 0.25 µM | EC50 (HepG2 [1]): < 0.03 µM | IC50 (SMMC-7721): 0.29 µM | IC50 (CCRF-CEM): 0.002 µM | IC50 (Bel-7402): 1.72 µM | IC50 (HepG2 [2]): 0.006 µM | IC50 (HCT-116): 0.006 µM | IC50 (MCF7): 0.03 µM

Compound: COc1ccc(-n2c(-c3cc(OC)c(OC)c(OC)c3)csc2=O)cc1
IC50 (CCRF-CEM): 14.9 µM

Compound: COc1ccc(-c2c(Cl)sc(=O)n2-c2cc(OC)c(OC)c(OC)c2)cc1
IC50 (CCRF-CEM): > 20 µM

Compound: COc1ccc(-c2csc(=N)n2-c2ccc(OC)cc2)cc1
IC50 (CCRF-CEM): > 20 µM
